Data reported in ChEMBL document CHEMBL3045526, “Tailoring the structure of aminobisphosphonates to target plant P5C reductase” (J Agric Food Chem, 2008).
Activity calls are given as the source filed them. No cut-off for these calls is given here.

Assays:
[1] = biological target: T1, Pyrroline-5-carboxylate reductase (Arabidopsis thaliana, UniProt P54904); experiment: Inhibition of Arabidopsis thaliana P5C assessed as reduction in NADH oxidation incubated at 35 degC up to 10 min
T1 sequence (P54904 whole entry): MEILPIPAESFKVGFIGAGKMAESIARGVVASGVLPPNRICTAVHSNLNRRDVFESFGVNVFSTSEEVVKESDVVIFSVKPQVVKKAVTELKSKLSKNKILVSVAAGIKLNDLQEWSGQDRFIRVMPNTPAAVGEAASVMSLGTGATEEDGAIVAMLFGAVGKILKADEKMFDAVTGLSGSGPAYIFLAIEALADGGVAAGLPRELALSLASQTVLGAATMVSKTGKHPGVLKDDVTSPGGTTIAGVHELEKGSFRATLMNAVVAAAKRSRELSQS
Procedure, shortened: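 P5C reductase partially purified from stationary-phase A. thaliana cultured cells. Forward reaction run in 100 mM Tris-HCl pH 8.0, 0.1 mM MgCl2, 2 mM DL-P5C, 0.25 mM NADH, with 0.15–0.20 nkat enzyme. A340 followed at 35 °C for up to 10 min against P5C-free blanks. Inhibitor final 5 µM–5 mM (pH 7.5–8.0), triplicate. IC50 by linear regression of % activity vs log concentration.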

[2] = system: Arabidopsis thaliana; experiment: Growth inhibition of Arabidopsis thaliana suspension cultured cells assessed as reduction in dry weight increase measured 8 days after compound incubation; assay type: functional
Procedure, shortened: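 Same A. thaliana Columbia suspension cultures, inoculated at 3.2–3.5 mg mL-1 dry weight. Filter-sterilized compounds (pH 6.0 with KOH) added at increasing concentrations once density reached 4.0 mg mL-1. After 8 days, when controls reached early stationary phase, cells were vacuum-filtered and oven-dried (90 °C, 48 h). Dry weight increase given as % of control; 50% growth-reduction concentration derived.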

[3] = system: Arabidopsis thaliana; experiment: Growth inhibition of Arabidopsis thaliana suspension cultured cells assessed as reduction in dry weight increase at 0.2 mM measured 8 days after compound incubation in presence of exogenously supplied 10 mM glutamine and 2 mM proline; assay type: functional
Procedure, shortened: (§1)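 A. thaliana Columbia suspension cells (MS medium, 0.3% sucrose, 2,4-D and BAP 0.5 mg L-1 each; 24 °C, 100 rpm, dim light). Flasks inoculated at 3.2–3.5 mg mL-1 dry weight. Inhibitor (pH 6.0) plus filter-sterilized amino acids added together at 4.0 mg mL-1. Dry weight increase after 8 days (oven, 90 °C, 48 h) given as % of untreated control. Four replicates.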

[4] = system: Arabidopsis thaliana; experiment: Growth inhibition of Arabidopsis thaliana suspension cultured cells assessed as reduction in dry weight increase at 0.2 mM measured 8 days after compound incubation in presence of exogenously supplied 10 mM glutamine; assay type: functional; procedure, shortened: as §1
[5] = system: Arabidopsis thaliana; experiment: Growth inhibition of Arabidopsis thaliana suspension cultured cells assessed as reduction in dry weight increase at 0.2 mM measured 8 days after compound incubation in presence of exogenously supplied 2 mM proline; assay type: functional; procedure, shortened: as §1

SMILES | IC50 [1] [mM] | growth inhibition (GI) [2] | further results
Cc1cc(C)cc(NC(P(=O)(O)O)P(=O)(O)O)c1 [3,5-DIMETHYLPHENYLAMINOMETHYLENEBISPHOSPHONIC ACID] | 1.07 |  | 
O=P(O)(O)C(Nc1c(Cl)cccc1Cl)P(=O)(O)O [2,6-DICHLOROPHENYLAMINOMETHYLENEBISPHOSPHONIC ACID] |  | Active | 
O=P(O)(O)C(Nc1cc(Cl)cc(Cl)c1)P(=O)(O)O [(3,5-DICHLOROPHENYLAMINO)METHYLENEDIPHOSPHONIC ACID] |  |  | GI50 ([2]; 192 h): 0.24 mM; growth inhibition (GI) [3]: inactive; growth inhibition (GI) [4]: Active; growth inhibition (GI) [5]: Active
O=P(O)(O)C(Nc1cccc(Cl)c1Cl)P(=O)(O)O [2,3-DICHLOROPHENYLAMINOMETHYLENEBISPHOSPHONIC ACID] |  | Active | 
O=P(O)(O)C(N1CCCCCC1)P(=O)(O)O [N-(HEXAMETHYLENEIMINO)METHYLENEBISPHOSPHONIC ACID] | 74.4 |  | 
O=P(O)(O)C(N1CCCCCCC1)P(=O)(O)O [N-(HEPTAMETHYLENEIMINO)METHYLENEBISPHOSPHONIC ACID] | 533 |  | 
